Measurements taken from ChEMBL document CHEMBL1139207, “Pyrroloacridine alkaloids from Plakortis quasiamphiaster: structures and bioactivity” (J Nat Prod, 2007).
The source made the active and inactive calls. The rule behind the calls is not given here.

What was measured:
[1] = Cytotoxicity against human H116 cells by disk diffusion assay; type: cell-based
Saccharomyces cerevisiae [2] = assay: Inhibition of Saccharomyces cerevisiae top1delta by yeast halo assay; type: functional, organism-based
Outline: (§1)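 Diploid S. cerevisiae BY4743 (top1∆ or wild type) from overnight culture seeded into YPD-H agar (YPD buffered with 25 mM HEPES, pH 7) and cooled 30 min. DMSO stocks were pin-transferred at 200 nL into the agar. Plates read by absorbance at 544 nm, growth-inhibition halo diameter measured, and top1∆ growth compared with wild type.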

Saccharomyces cerevisiae [3] = assay: Inhibition of wild type Saccharomyces cerevisiae by yeast halo assay; type: functional, organism-based; outline: as §1
Saccharomyces cerevisiae [4] = assay: Inhibition of Saccharomyces cerevisiae top1delta in liquid culture; type: functional
Outline: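 Diploid S. cerevisiae BY4743 top1∆ and wild type grown in 100 µL liquid cultures with six 2-fold dilutions of compound alongside DMSO controls. Absorbance at 544 nm read every 30 min. Doubling time computed at each concentration and compared with the DMSO doubling time; LC50 derived.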

[5] = Induction of Top2-mediated catenation of DNA; type: functional
[6] = Cytotoxicity against human H116 cells by clonogenic assay after 2 hrs; type: cell-based; details: h116, 2 h
Outline: (§2)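 Clonogenic survival of human colon H-116 cells over a range of concentrations, exposed for 2, 24 or 168 h (168 h being continuous over the 7-day incubation). Value reported as the concentration giving 10% surviving fraction (S10), read from the concentration-response curve.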

[7] = Cytotoxicity against human H116 cells by clonogenic assay after 24 hrs; type: cell-based; details: h116, 24 h; outline: as §2
[8] = Cytotoxicity against human H116 cells by clonogenic assay after 168 hrs; type: cell-based; details: h116, 168 h; outline: as §2

SMILES	Activity [1]	Activity (Saccharomyces cerevisiae [2])	Activity (Saccharomyces cerevisiae [3])	LC50 (Saccharomyces cerevisiae [4])	Activity [5]	Activity [6]	Activity [7]	Activity [8]
CCC/C=C/CCCCCCCCCC[C@]1(C)OC(=O)[C@@H](CO)[C@@H]1O [AMPHIASTERIN B1]	Not Active	inactive	inactive					
O=C1CCNC2=C1C(=O)c1[nH]cc3c1c2nc1ccccc13 [PLAKINIDINE E]	Not Active	Toxic	Non-toxic	33 µM				
Cn1ccc2c(c1=O)C(=O)c1nccc3c1c-2nc1ccccc13					Active			
CCC/C=C/CCCCCCCCCCCC[C@]1(C)OC(=O)[C@@H](CO)[C@@H]1O [AMPHIASTERIN B2]	Not Active	inactive	inactive					
CNc1c2c(c3nc4ccccc4c4c3c1N=C4)NCCC2=O [PLAKINIDINE A]	Active	inactive	inactive			20 µg/mL	1.5 µg/mL	150 ng/mL
